Calls of active or inactive are those of the source. The rule behind the calls is not given here.
Tests used:
[1] = system: Aspergillus niger; test: Antimicrobial activity against Aspergillus niger MTCC 1781 at 30 ug/ml after 48 hrs by agar diffusion method; assay type: functional, organism-based
Outline: (§1)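 Fungal spore suspensions in sterile distilled water adjusted to 10⁶ cfu/mL; 0.1 mL spread on Sabouraud's dextrose agar plates. Duplicate plates incubated 48 h at 28 ± 0.2 °C. Activity read as zone of inhibition in mm.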

[2] = system: Trichoderma viride; test: Antimicrobial activity against Trichoderma viride MTCC 167 at 30 ug/ml after 48 hrs by agar diffusion method; assay type: functional, organism-based; outline: as §1
[3] = system: Aspergillus flavus; test: Antimicrobial activity against Aspergillus flavus MTCC 2501 at 30 ug/ml after 48 hrs by agar diffusion method; assay type: functional, organism-based; outline: as §1
[4] = system: Staphylococcus aureus; test: Antimicrobial activity against Staphylococcus aureus MTCC 96 at 100 ug/ml after 24 hrs by agar diffusion method; assay type: functional; conditions: MTCC 96, 24 h, read-out: IZ
Outline: (§2)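 Agar diffusion on Mueller Hinton agar. Plates were seeded with 0.1 mL of bacterial suspension at 10⁵ cfu/mL in 0.85% sterile saline. Duplicate plates were incubated 24 h at 37 °C, and the zone of inhibition was measured in mm.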

[5] = system: Aspergillus niger; test: Antimicrobial activity against Aspergillus niger MTCC 1781 at 250 ug/ml after 48 hrs by agar diffusion method; assay type: functional; conditions: MTCC 1781, 48 h, read-out: IZ
Outline: (§3)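 Agar diffusion on Sabouraud's dextrose agar. Plates were spread with 0.1 mL of fungal spore suspension in sterile distilled water, adjusted to 10⁶ cfu/mL. Duplicate plates were incubated 48 h at 28 °C, and the zone of inhibition was measured in mm.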

[6] = system: THP-1; test: Antiinflammatory activity in human THP1 cells assessed as inhibition of LPS-induced TNFalpha release at 10 uM after 24 hrs by ELISA; assay type: functional; conditions: THP-1, 24 h
Outline: (§4)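 PMA-differentiated THP-1 cells in RPMI 1640 with 10% FBS, penicillin and streptomycin. Test compound in 0.5% DMSO added 30 min at 37 °C before E. coli 0127:B8 LPS, then further incubation at 37 °C. Supernatant TNF-α and IL-6 measured by ELISA. Percent inhibition calculated against control.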

[7] = system: Bacillus subtilis; test: Antimicrobial activity against Bacillus subtilis MTCC 1789 at 100 ug/ml after 24 hrs by agar diffusion method; assay type: functional; conditions: MTCC 1789, 24 h, read-out: IZ; outline: as §2
[8] = system: THP-1; test: Antiinflammatory activity in human THP1 cells assessed as inhibition of LPS-induced IL6 release at 10 uM after 24 hrs by ELISA; assay type: functional; conditions: THP-1, 24 h; outline: as §4
[9] = system: THP-1; test: Cytotoxicity against human THP1 cells assessed as CCK8 […] at 10 uM after 24 hrs […]; assay type: cell-based; conditions: thp-1, 24 h
Outline: (§5)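 Cytotoxicity was read with CCK-8 in the same wells as the cytokine assay. PMA-differentiated THP-1 cells were exposed to compound in 0.5% DMSO for 30 min at 37 °C, then stimulated with LPS and incubated further at 37 °C.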

[10] = system: Trichoderma viride; test: Antimicrobial activity against Trichoderma viride MTCC 167 at 250 ug/ml after 48 hrs by agar diffusion method; assay type: functional; conditions: MTCC 167, 48 h, read-out: IZ; outline: as §3
[11] = system: Aspergillus flavus; test: Antimicrobial activity against Aspergillus flavus MTCC 2501 at 250 ug/ml after 48 hrs by agar diffusion method; assay type: functional; conditions: MTCC 2501, 48 h, read-out: IZ; outline: as §3
[12] = system: Radical scavenging activity; test: Antioxidant activity assessed as DPPH radical scavenging activity; assay type: functional; design: concentration or dose not given beside the values
[13] = system: Escherichia coli; test: Antimicrobial activity against Escherichia coli MTCC 1650 at 100 ug/ml after 24 hrs by agar diffusion method; assay type: functional; conditions: MTCC 1650, 24 h, read-out: IZ; outline: as §2
[14] = system: Proteus vulgaris; test: Antimicrobial activity against Proteus vulgaris MTCC 1771 at 100 ug/ml after 24 hrs by agar diffusion method; assay type: functional; conditions: MTCC 1771, 24 h, read-out: IZ; outline: as §2
[15] = system: Klebsiella pneumoniae; test: Antimicrobial activity against Klebsiella pneumoniae NCIM 2957 at 100 ug/ml after 24 hrs by agar diffusion method; assay type: functional; conditions: for zone of inhibition at 100 µg/mL: NCIM 2957, 24 h, read-out: IZ; outline: as §2
[16] = Cytotoxicity against human THP1 cells assessed as CCK8 […] at 1 uM/mL after 24 hrs […]; assay type: cell-based; conditions: THP-1 cells; outline: as §5
[17] = system: THP-1; test: Antiinflammatory activity in human THP1 cells assessed as inhibition of LPS-induced IL6 release at 1 uM/mL after 24 hrs by ELISA; assay type: functional; conditions: THP-1, 24 h; outline: as §4
[18] = system: THP-1; test: Antiinflammatory activity in human THP1 cells assessed as inhibition of LPS-induced TNFalpha release at 1 uM/mL after 24 hrs by ELISA; assay type: functional; conditions: THP-1, 24 h; outline: as §4
[19] = system: Proteus vulgaris; test: Antimicrobial activity against Proteus vulgaris MTCC 1771 at 10 ug/ml after 24 hrs by agar diffusion method; assay type: functional; conditions: MTCC 1771, 24 h, read-out: IZ; outline: as §2
[20] = system: Staphylococcus aureus; test: Antimicrobial activity against Staphylococcus aureus MTCC 96 at 10 ug/ml after 24 hrs by agar diffusion method; assay type: functional; conditions: MTCC 96, 24 h, read-out: IZ
Outline: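 Mueller Hinton agar seeded with 0.1 mL of bacterial suspension in sterile 0.85% saline at 10⁵ cfu/mL. Duplicate plates incubated 24 h at 37 ± 0.5 °C. Activity read as zone of inhibition in mm.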

[21] = system: Klebsiella pneumoniae; test: Antimicrobial activity against Klebsiella pneumoniae NCIM 2957 at 10 ug/ml after 24 hrs by agar diffusion method; assay type: functional; conditions: NCIM 2957, 24 h, read-out: IZ; outline: as §2

Compound | zone of inhibition at 100 µg/mL [4] | zone of inhibition at 250 µg/mL [5] | inhibition at 10 µM [6] | zone of inhibition at 100 µg/mL [7] | inhibition at 10 µM [8] | Activity [9] | zone of inhibition at 250 µg/mL [10] | zone of inhibition at 250 µg/mL [11] | Activity [12] | zone of inhibition at 100 µg/mL [13] | other results
NYSTATIN | – | – | – | – | – | – | – | – | – | – | inhibition zone (IZ) [1]: 11 mm; inhibition zone (IZ) [2]: 12 mm; inhibition zone (IZ) [3]: 11 mm
COc1ccc(C(=O)/C=C/c2cn(-c3ccccc3)nc2-c2ccc(Cl)cc2Cl)c(OC)c1 | 10 mm | 8 mm | 0% | 9 mm | 40.8% | 0% | 10 mm | 10 mm | 18.2% | 11 mm | –
COc1ccc(C(=O)/C=C/c2cn(-c3ccccc3)nc2-c2cccc(Cl)c2)c(OC)c1 | 6 mm | 9 mm | 0% | 8 mm | 67.5% | 0% | 11 mm | 10 mm | 29.7% | 9 mm | zone of inhibition at 100 µg/mL [14]: 8 mm; inhibition zone (IZ) [15]: Active
COc1ccc(C(=O)/C=C/c2cn(-c3ccccc3)nc2-c2ccc(F)cc2)c(OC)c1 | 15 mm | 13 mm | 0% | 14 mm | 0% | 0% | 14 mm | 12 mm | 26.7% | 12 mm | zone of inhibition at 100 µg/mL [14]: 10 mm
C[C@@H]1C[C@H]2[C@@H]3CCC4=CC(=O)C=C[C@]4(C)[C@@]3(F)[C@@H](O)C[C@]2(C)[C@@]1(O)C(=O)CO [DEXAMETHASONE] | – | – | – | – | – | – | – | – | – | – | inhibition at 24 h, 1 µM [16]: 0%; inhibition at 1 µM [17]: 90%; inhibition at 1 µM [18]: 69%
COc1ccc(C(=O)/C=C/c2cn(-c3ccccc3)nc2-c2ccc(OC)cc2OC)c(OC)c1 | 7 mm | 12 mm | 0% | 6 mm | 37.9% | 2.5107% | 14 mm | 13 mm | 30.3% | 10 mm | zone of inhibition at 100 µg/mL [15]: 8 mm
COc1ccc(C(=O)/C=C/c2cn(-c3ccccc3)nc2-c2ccccc2Cl)c(OC)c1 | 8 mm | 11 mm | 0% | 7 mm | 14.5% | 0% | 12 mm | 9 mm | 13.8% | 12 mm | –
COc1ccc(O)c(C(C)(C)C)c1.COc1ccc(O)cc1C(C)(C)C | – | – | – | – | – | – | – | – | 66.8% | – | –
COc1ccc(C(=O)/C=C/c2cn(-c3ccccc3)nc2-c2ccc(Br)cc2)c(OC)c1 | 8 mm | 11 mm | 1.81% | 7 mm | 11.3% | 0% | 13 mm | 13 mm | 17.2% | 9 mm | zone of inhibition at 100 µg/mL [15]: 10 mm
COc1ccc(-c2nn(-c3ccccc3)cc2/C=C/C(=O)c2ccc(OC)cc2OC)cc1 | 11 mm | 15 mm | 0% | 10 mm | 38.2% | 0% | 16 mm | 14 mm | 34.6% | 8 mm | zone of inhibition at 100 µg/mL [14]: 7 mm; inhibition zone (IZ) [15]: Active
COc1ccc(C(=O)/C=C/c2cn(-c3ccccc3)nc2-c2ccc(C)cc2)c(OC)c1 | 9 mm | 14 mm | 0% | 8 mm | 0% | 0% | 15 mm | 12 mm | 13.5% | 11 mm | zone of inhibition at 100 µg/mL [15]: 12 mm
COc1ccc(C(=O)/C=C/c2cn(-c3ccccc3)nc2-c2ccccc2)c(OC)c1 | 8 mm | 12 mm | 0% | 10 mm | 64.7% | 0% | 14 mm | 15 mm | 31.8% | 10 mm | –
COc1ccc(C(=O)/C=C/c2cn(-c3ccccc3)nc2-c2ccc(Cl)cc2)c(OC)c1 | 11 mm | 11 mm | 1.13% | 13 mm | 2.71% | 11.488% | 13 mm | 10 mm | 18.7% | 11 mm | zone of inhibition at 100 µg/mL [14]: 12 mm
CN(C)[C@@H]1C(O)=C(C(N)=O)C(=O)[C@@]2(O)C(O)=C3C(=O)c4c(O)cccc4[C@@](C)(O)[C@H]3C[C@@H]12 [TETRACYCLINE] | – | – | – | – | – | – | – | – | – | – | zone of inhibition at 10 µg/mL [19]: 20 mm; zone of inhibition at 10 µg/mL [20]: 17 mm; zone of inhibition at 10 µg/mL [21]: 32 mm
